Measured values taken from PubChem BioAssay.
A number with no mark means an inactive call. Activity calls are given as the source filed them.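 The calls were made as follows: active = growth inhibition above 25% in both replicates, a cutoff set 3 SD above the mean; inconclusive = above 25% in only one replicate; inactive = the rest.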

Assay: S. cerevisiae growth inhibition in permissive medium (OD615), pilot counter-assay for S. cerevisiae lifespan shortening project, permissive growth control (AID 705)
Details: OD615, 24 h, at 10 µM, hits give high values
Procedure, shortened: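 System: engineered DeaD yeast; Medium: permissive raffinose/galactose medium; Compound dosing: 10 µM single dose, 0.25% DMSO; Incubation: 4 h cell pre-growth, 24 h exposure at 30 °C; Technique: OD at 615 nm; Evaluation: growth inhibition from lowered OD615 after 24 h.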

Question: For `COC(=O)CN(c1ccccc1)S(=O)(=O)c1ccccc1`, which growth inhibition is on record?
Answer: The growth inhibition was -15.8%.

Question: Which growth inhibition does the source give for `CCCC(c1c(C)n(C)n(-c2ccccc2)c1=O)c1c(C)n(C)n(-c2ccccc2)c1=O` here?
Answer: Its growth inhibition is -9.58%.

Question: With `O=C(Cn1cc2c(n1)CCCCC2)NCc1ccccn1` as the compound, how does the growth inhibition read?
Answer: The growth inhibition was -5.75%.

Question: For `CC(C)n1c(CCCO)nc2ccccc21`, which growth inhibition is on record?
Answer: Its growth inhibition is -11.3%.

Question: Which growth inhibition does the source give for `O=C(CCCCCN1C(=O)C2C3C=CC(C3)C2C1=O)Nc1nccs1` (stereo not given) here?
Answer: Its growth inhibition is -3.44%.

Question: Which growth inhibition does the source give for `O=C(CSc1nc(-c2ccccc2)c(-c2ccccc2)o1)N1CCOCC1` here?
Answer: Its growth inhibition is -8.68%.

Question: Which growth inhibition does the source give for `Cc1ccc2c(c1)c1c(n2CC(O)Cn2c(C)nc3ccccc32)C(=O)CCC1` (stereo not given) here?
Answer: The growth inhibition was -7.12%.

Question: Which growth inhibition does the source give for `O=C(Cn1ncc2c(=O)oc3ccccc3c21)N1CCCN(Cc2ccccc2F)C1` here?
Answer: Its growth inhibition is -3.74%.

Question: Which growth inhibition does the source give for `Cc1cccc(N2CCN(S(C)(=O)=O)CC2)c1C` here?
Answer: The growth inhibition was -14.5%.

Question: With `CCOC(=O)c1c(NC(=O)C2CCCN2S(=O)(=O)c2cccc3nsnc23)sc(C)c1C` (stereo not given) as the compound, how does the growth inhibition read?
Answer: The growth inhibition was -7.06%.

Question: Which growth inhibition does the source give for `COc1ccc(C2N3CC4(C)CN2CC(C)(C3)C4)cc1OC` (stereo not given) here?
Answer: The growth inhibition was -3.73%.

Question: For `Cc1ccc(C)c(SCC(=O)OCC(=O)c2ccco2)c1`, which growth inhibition is on record?
Answer: The growth inhibition was -21.2%.

Question: Which growth inhibition does the source give for `COc1ccc(-c2nc(CS(=O)(=O)CC(=O)Nc3ccc(Cl)cc3)c(C)o2)cc1` here?
Answer: The growth inhibition was -8.75%.

Question: For `CC(=O)c1ccc(-n2nncc2C)cc1`, which growth inhibition is on record?
Answer: Its growth inhibition is -4.02%.

Question: With `CN(C)C(=O)CSc1nnc(-c2cccnc2)n1-c1ccccc1` as the compound, how does the growth inhibition read?
Answer: Its growth inhibition is -5.85%.

Question: Which growth inhibition does the source give for `CC1CN(C(=O)c2cc3ccccc3oc2=O)CC(C)O1` (stereo not given) here?
Answer: The growth inhibition was 5.08%.

Question: For `COc1cccc(/C=C2\N=C(SC)SC2=O)c1OC`, which growth inhibition is on record?
Answer: Its growth inhibition is -20.1%.

Question: With `COc1ccc(OC)c(N(CC(=O)O)S(=O)(=O)c2ccc(OC)c(OC)c2)c1` as the compound, how does the growth inhibition read?
Answer: The growth inhibition was -2.7%.

Question: For `O=C(c1ccc(Br)o1)N1CCN=C1SCc1cccnc1`, which growth inhibition is on record?
Answer: The growth inhibition was -14.4%.

Question: Which growth inhibition does the source give for `CCc1n[nH]c2c1/C(=N\O)CC(C)(C)C2` here?
Answer: Its growth inhibition is -4.62%.

Question: Which growth inhibition does the source give for `CC(=O)C1C(c2ccccc2Cl)NC(=O)NC1(O)C(F)(F)F` (stereo not given) here?
Answer: Its growth inhibition is -3.3%.

Question: For `CCC(C)NC(=O)CN(c1ccc2c(c1)OCO2)S(=O)(=O)c1c(C)n[nH]c1C` (stereo not given), which growth inhibition is on record?
Answer: Its growth inhibition is -12.1%.

Question: For `CCOCCn1c(CN(Cc2ccccc2)Cc2ccccc2)nc2c1c(=O)n(C)c(=O)n2C`, which growth inhibition is on record?
Answer: The growth inhibition was 0.79%.

Question: Which growth inhibition does the source give for `COc1ccc(CN2CCN(c3cccc(C)c3C)CC2)cc1OC` here?
Answer: The growth inhibition was -8.54%.

Question: Which growth inhibition does the source give for `CCCc1cc(C(=O)N(C2CCCCC2)C2CCCCC2)no1` here?
Answer: The growth inhibition was 4.36%.

Question: With `CCCCNC(=O)c1cc(-c2ccc(OC)c(OC)c2)on1` as the compound, how does the growth inhibition read?
Answer: Its growth inhibition is 0.455%.

Question: Which growth inhibition does the source give for `O=C(Cn1cnc2c(nnn2-c2ccccc2)c1=O)N1CCCc2ccccc21` here?
Answer: Its growth inhibition is -10%.

Question: For `CCCCOC(=O)Nc1ccc(N2CCOCC2)cc1`, which growth inhibition is on record?
Answer: Its growth inhibition is -0.54%.

Question: For `Cc1nc(-c2ccc(S(=O)(=O)N3CCCCCC3)cc2)cs1`, which growth inhibition is on record?
Answer: The growth inhibition was 10.7%.

Question: With `Cc1ccc(-n2c(SCC(N)=O)nc3c([nH]c4ccccc43)c2=O)cc1` as the compound, how does the growth inhibition read?
Answer: The growth inhibition was -15.5%.

Question: With `CCOC(=O)N1CCC(NC(=O)c2ccc3snnc3c2)CC1` as the compound, how does the growth inhibition read?
Answer: The growth inhibition was -6.44%.

Question: Which growth inhibition does the source give for `CN(CC(=O)NC1CCCc2ccccc21)S(=O)(=O)c1ccc2c(c1)c(=O)n(C)c(=O)n2C` (stereo not given) here?
Answer: Its growth inhibition is -9.17%.

Question: For `COc1ccc(C2C(C(=O)NC(C)C)c3ccccc3C(=O)N2C)cc1OC` (stereo not given), which growth inhibition is on record?
Answer: Its growth inhibition is -12.9%.

Question: With `CCOC(=O)c1sc(NC(=O)C2CC2)nc1C` as the compound, how does the growth inhibition read?
Answer: The growth inhibition was -2.83%.

Question: With `N#CC1=C(SCC(=O)Nc2ccccc2)NC(=O)CC1c1ccc(O)cc1` (stereo not given) as the compound, how does the growth inhibition read?
Answer: Its growth inhibition is -15.2%.

Question: With `CCCCNc1cc(=O)n(C)c(=O)[nH]1` as the compound, how does the growth inhibition read?
Answer: Its growth inhibition is -12.2%.

Question: For `CC(=O)Oc1ccc(N2C(=O)C3C(C2=O)C2(C)C=CC3(C)O2)cc1` (stereo not given), which growth inhibition is on record?
Answer: Its growth inhibition is 95.1% (active).

Question: Which growth inhibition does the source give for `O=C(O)CCCC(=O)Nc1ccc(Cl)c(Cl)c1` here?
Answer: Its growth inhibition is 4.12%.

Question: Which growth inhibition does the source give for `CC1=C(C(=O)OC(C)C)C(c2ccc(Br)s2)NC(=O)N1C` (stereo not given) here?
Answer: The growth inhibition was -17%.

Question: For `CCOC(=O)N1CCN(C(=O)c2ccc3c(c2)N(CC)CCS3)CC1`, which growth inhibition is on record?
Answer: Its growth inhibition is -2.54%.
